Assay results reported in ChEMBL document CHEMBL2086321, “Modulation of thermo-transient receptor potential (thermo-TRP) channels by thymol-based compounds” (Bioorg Med Chem Lett, 2012).
Each block holds one compound with its values, some of them ahead of it.

Columns and labels:
Format in all cases: cell-based
[1] = molecular target: Transient receptor potential cation channel subfamily A member 1 (Rattus norvegicus) (UniProt Q6RI86); test: Activation of rat TRPA1 expressed in HEK293 cells assessed as stimulation of intracellular Ca2+ levels relative to 100 uM allyl isothiocyanate
Transient receptor potential cation channel subfamily A member 1 (Rattus norvegicus), sequence (Q6RI86 whole entry): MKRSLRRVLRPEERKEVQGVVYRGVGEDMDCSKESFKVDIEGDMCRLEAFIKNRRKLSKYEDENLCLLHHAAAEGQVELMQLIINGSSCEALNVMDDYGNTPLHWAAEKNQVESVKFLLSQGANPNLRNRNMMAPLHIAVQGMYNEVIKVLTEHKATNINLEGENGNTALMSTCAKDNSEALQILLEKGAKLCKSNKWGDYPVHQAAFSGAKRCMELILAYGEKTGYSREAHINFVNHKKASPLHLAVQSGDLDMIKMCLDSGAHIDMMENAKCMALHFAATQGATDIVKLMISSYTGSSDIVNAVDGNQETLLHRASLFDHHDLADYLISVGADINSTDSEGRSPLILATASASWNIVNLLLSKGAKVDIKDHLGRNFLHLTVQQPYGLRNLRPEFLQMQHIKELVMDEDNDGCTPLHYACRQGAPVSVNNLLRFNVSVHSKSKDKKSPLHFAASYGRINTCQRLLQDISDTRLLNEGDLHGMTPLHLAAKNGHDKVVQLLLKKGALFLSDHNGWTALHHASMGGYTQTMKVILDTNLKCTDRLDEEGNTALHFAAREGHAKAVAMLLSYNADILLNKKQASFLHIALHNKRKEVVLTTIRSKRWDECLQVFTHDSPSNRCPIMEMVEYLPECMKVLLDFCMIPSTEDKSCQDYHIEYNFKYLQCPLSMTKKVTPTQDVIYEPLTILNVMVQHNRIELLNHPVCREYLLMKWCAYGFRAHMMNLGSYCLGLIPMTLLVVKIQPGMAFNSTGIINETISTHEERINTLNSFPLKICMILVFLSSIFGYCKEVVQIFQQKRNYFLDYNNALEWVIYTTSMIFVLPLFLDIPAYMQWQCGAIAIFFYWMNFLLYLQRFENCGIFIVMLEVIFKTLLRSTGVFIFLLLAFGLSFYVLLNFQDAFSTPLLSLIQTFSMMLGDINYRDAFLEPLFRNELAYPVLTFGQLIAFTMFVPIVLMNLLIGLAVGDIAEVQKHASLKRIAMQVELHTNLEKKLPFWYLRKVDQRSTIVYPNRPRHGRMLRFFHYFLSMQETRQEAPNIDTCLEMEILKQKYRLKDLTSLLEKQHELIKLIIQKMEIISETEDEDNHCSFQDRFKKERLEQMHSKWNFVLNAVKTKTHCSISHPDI
How it was run: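 Efficacy on stably transfected rat TRPA1-HEK293 cells is the intracellular Ca2+ rise expressed as percent of the allyl isothiocyanate response. Means ± SEM, N = 3.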

[2] = molecular target: T1, Transient receptor potential cation channel subfamily A member 1 (Rattus norvegicus, UniProt Q6RI86); test: Activation of rat TRPA1 expressed in HEK293 cells assessed as stimulation of intracellular Ca2+ levels
T1 sequence (Q6RI86 whole entry): as above
How it was run: (§1)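 HEK293 cells stably transfected with rat TRPA1, rat TRPM8 or rat TRPV3 cDNA. Compounds were applied and the rise in intracellular Ca2+ was recorded.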

[3] = molecular target: T1, Transient receptor potential cation channel subfamily A member 1; test: Inhibition of rat TRPA1 expressed in HEK293 cells assessed as reduction in 100 uM allyl isothiocyanate-stimulated increase in intracellular Ca2+ levels
How it was run: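 Rat TRPA1-HEK293 stable cells were preincubated 5 min with compound, then incubation continued with allyl isothiocyanate.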

[4] = molecular target: Transient receptor potential cation channel subfamily M member 8 (Rattus norvegicus) (UniProt Q8R455); test: Activation of rat TRPM8 expressed in HEK293 cells assessed as stimulation of intracellular Ca2+ levels relative to 4 uM ionomycin
Transient receptor potential cation channel subfamily M member 8 (Rattus norvegicus), sequence (Q8R455 whole entry, looked up): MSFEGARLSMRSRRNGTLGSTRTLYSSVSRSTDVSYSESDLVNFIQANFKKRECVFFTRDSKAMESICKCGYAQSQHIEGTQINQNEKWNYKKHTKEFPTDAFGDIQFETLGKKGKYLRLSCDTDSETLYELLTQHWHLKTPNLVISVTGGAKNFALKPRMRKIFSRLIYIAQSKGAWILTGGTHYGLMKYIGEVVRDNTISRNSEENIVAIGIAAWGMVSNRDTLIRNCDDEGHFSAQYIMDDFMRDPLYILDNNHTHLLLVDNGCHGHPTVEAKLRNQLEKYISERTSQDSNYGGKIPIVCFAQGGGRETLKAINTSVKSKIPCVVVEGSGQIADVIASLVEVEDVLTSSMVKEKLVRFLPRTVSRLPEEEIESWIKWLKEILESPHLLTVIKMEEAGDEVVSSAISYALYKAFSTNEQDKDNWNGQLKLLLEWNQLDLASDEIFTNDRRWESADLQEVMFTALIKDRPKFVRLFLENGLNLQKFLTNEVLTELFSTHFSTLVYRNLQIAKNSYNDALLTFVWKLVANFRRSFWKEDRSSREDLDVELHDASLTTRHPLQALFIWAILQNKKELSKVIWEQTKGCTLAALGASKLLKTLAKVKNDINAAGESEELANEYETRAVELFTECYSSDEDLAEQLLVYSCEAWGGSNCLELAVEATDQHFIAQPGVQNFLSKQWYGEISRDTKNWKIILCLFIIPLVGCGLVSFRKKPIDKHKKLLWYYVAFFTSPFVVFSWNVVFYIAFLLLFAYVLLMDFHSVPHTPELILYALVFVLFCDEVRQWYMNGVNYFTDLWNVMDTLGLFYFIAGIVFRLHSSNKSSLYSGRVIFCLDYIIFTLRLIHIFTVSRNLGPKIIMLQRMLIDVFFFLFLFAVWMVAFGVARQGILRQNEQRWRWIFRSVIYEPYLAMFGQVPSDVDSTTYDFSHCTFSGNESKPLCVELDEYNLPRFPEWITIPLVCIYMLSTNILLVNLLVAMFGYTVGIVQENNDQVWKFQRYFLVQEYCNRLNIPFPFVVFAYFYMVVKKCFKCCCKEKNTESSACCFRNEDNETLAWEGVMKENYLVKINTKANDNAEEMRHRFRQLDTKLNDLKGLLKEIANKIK
How it was run: (§2)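 Efficacy on HEK293 cells stably expressing rat TRPM8 or rat TRPV3 is the intracellular Ca2+ elevation expressed as percent of the ionomycin response.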

[5] = molecular target: T2, Transient receptor potential cation channel subfamily M member 8 (Rattus norvegicus, UniProt Q8R455); test: Inhibition of rat TRPM8 expressed in HEK293 cells assessed as reduction in […] icilin-stimulated increase in intracellular Ca2+ levels
T2 sequence (Q8R455 whole entry): as the sequence (Q8R455 whole entry, looked up) above

[6] = molecular target: T2, Transient receptor potential cation channel subfamily M member 8; test: Inhibition of rat TRPM8 expressed in HEK293 cells assessed as reduction in 20 uM menthol-stimulated increase in intracellular Ca2+ levels
How it was run: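 IC50 on rat TRPM8 stably expressed in HEK293 cells, measured as inhibition of the intracellular Ca2+ response to icilin or menthol. Means ± SEM, N = 3.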

HEK293 = test: Activation of rat TRPV3 expressed in HEK293 cells assessed as stimulation of intracellular Ca2+ levels relative to 4 uM ionomycin; how it was run: as §2
[7] = Activation of rat TRPV3 expressed in HEK293 cells assessed as stimulation of intracellular Ca2+ levels; how it was run: as §1
[8] = Inhibition of rat TRPV3 expressed in HEK293 cells assessed as reduction in 100 uM thymol-stimulated increase in intracellular Ca2+ levels
[9] = molecular target: T2, Transient receptor potential cation channel subfamily M member 8; test: Activation of rat TRPM8 expressed in HEK293 cells assessed as stimulation of intracellular Ca2+ levels; how it was run: as §1

Efficacy [1]: 204%
EC50 [2]: 6.4 µM
IC50 [3]: 8.8 µM
Efficacy [4]: 24.5%
EC50 [9]: 0.44 µM
IC50 [5]: 1 µM
IC50 [6]: 1 µM
EC50 [7]: 10.6 µM
IC50 [8]: 6.2 µM
Compound: Cc1ccc(C(C)C)c(NC(=O)c2ccc(C(C)(C)C)cc2)c1
Efficacy (HEK293): 34.8%

Efficacy [1]: 235%
EC50 [2]: 4.3 µM
IC50 [3]: 25 µM
Efficacy [4]: < 10%
IC50 [5]: > 100 µM
IC50 [6]: 26.7 µM
EC50 [7]: 7.6 µM
IC50 [8]: 3.3 µM
Compound: Cc1ccc(C(C)C)c(NC(=O)Nc2ccc(C(C)(C)C)cc2)c1
Efficacy (HEK293): 31.6%

Efficacy [1]: 194%
EC50 [2]: 3.6 µM
IC50 [3]: 3.6 µM
Efficacy [4]: < 10%
IC50 [5]: > 100 µM
IC50 [6]: 77.4 µM
EC50 [7]: 4 µM
IC50 [8]: 5 µM
Compound: COc1ccc(OC(=O)c2cc(C)ccc2C(C)C)cc1
Efficacy (HEK293): 27.1%

Efficacy [1]: < 10%
IC50 [3]: 26.1 µM
Efficacy [4]: 43.2%
EC50 [9]: 0.85 µM
IC50 [5]: 4.8 µM
IC50 [6]: 5 µM
EC50 [7]: 11.8 µM
IC50 [8]: 4.9 µM
Compound: Cc1ccc(C(C)C)c(C(=O)Nc2ccc(Cl)cc2)c1
Efficacy (HEK293): 43.4%

Efficacy [1]: 114%
EC50 [2]: 14.1 µM
IC50 [3]: 34.4 µM
Efficacy [4]: < 10%
IC50 [5]: 38.5 µM
IC50 [6]: 77.5 µM
IC50 [8]: 85.4 µM
Compound: COc1ccc(NC(=O)Nc2cc(C)ccc2C(C)C)cc1
Efficacy (HEK293): < 10%

Efficacy [1]: 132%
EC50 [2]: 1.3 µM
IC50 [3]: 0.78 µM
Efficacy [4]: < 10%
IC50 [5]: 0.7 µM
IC50 [6]: 0.85 µM
EC50 [7]: 1.4 µM
IC50 [8]: 1.9 µM
Compound: Cc1ccc(C(C)C)c(NC(=O)Oc2ccc(C(C)(C)C)cc2)c1
Efficacy (HEK293): 62.5%

Efficacy [1]: 65.4%
EC50 [2]: 3.9 µM
IC50 [3]: 3.6 µM
Efficacy [4]: 13.9%
EC50 [9]: 45.8 µM
IC50 [5]: 3.2 µM
IC50 [6]: 4.4 µM
EC50 [7]: 59.7 µM
IC50 [8]: 75.1 µM
Compound: Cc1ccc(C(C)C)c(C(=O)Nc2ccc(C(F)(F)F)cc2)c1
Efficacy (HEK293): 22.1%

Efficacy [1]: 149%
EC50 [2]: 45.9 µM
IC50 [3]: > 100 µM
Efficacy [4]: 58.1%
EC50 [9]: 4.8 µM
IC50 [5]: 14.7 µM
IC50 [6]: 15.2 µM
IC50 [8]: > 100 µM
Compound: COc1ccc(C(=O)Nc2cc(C)ccc2C(C)C)cc1
Efficacy (HEK293): < 10%

Efficacy [1]: 97.9%
EC50 [2]: 0.6 µM
IC50 [3]: 0.84 µM
Efficacy [4]: 40%
EC50 [9]: 0.6 µM
IC50 [5]: 1.9 µM
IC50 [6]: 1.2 µM
EC50 [7]: 1.2 µM
IC50 [8]: 1.1 µM
Compound: Cc1ccc(C(C)C)c(C(=O)Nc2ccc(C(C)(C)C)cc2)c1
Efficacy (HEK293): 36.5%

The next lines start with the compound.

Compound: Cc1ccc(C(C)C)c(NC(=O)Cc2ccc(-c3ccccc3)cc2)c1
Efficacy [1]: 212%
EC50 [2]: 6.5 µM
IC50 [3]: 3.9 µM
Efficacy [4]: < 10%
IC50 [5]: 31.2 µM
IC50 [6]: 78.3 µM
Efficacy (HEK293): 39.3%
EC50 [7]: 6.3 µM
IC50 [8]: 29.7 µM

Compound: Cc1ccc(C(C)C)c(O)c1 [THYMOL]
Efficacy [1]: 119%
EC50 [2]: 287 µM
IC50 [3]: 125 µM
Efficacy [4]: 31.1%
EC50 [9]: 52.2 µM
IC50 [5]: 315 µM
IC50 [6]: 169 µM
Efficacy (HEK293): 34.7%
EC50 [7]: 84.1 µM

Compound: Cc1ccc(C(C)C)c(C(=O)NCCc2ccccc2)c1
Efficacy [1]: < 10%
IC50 [3]: > 100 µM
Efficacy [4]: 64.1%
EC50 [9]: 0.27 µM
IC50 [5]: 0.6 µM
IC50 [6]: 0.32 µM
Efficacy (HEK293): < 10%
IC50 [8]: 75.4 µM

Compound: COc1ccc(NC(=O)Oc2cc(C)ccc2C(C)C)cc1
Efficacy [1]: 264%
EC50 [2]: 7.4 µM
IC50 [3]: 4.5 µM
Efficacy [4]: 30.3%
EC50 [9]: 5.1 µM
IC50 [5]: 2.5 µM
IC50 [6]: 5.2 µM
Efficacy (HEK293): < 10%
IC50 [8]: 64.3 µM

Compound: Cc1ccc(C(C)C)c(NC(=O)Oc2ccc(C(F)(F)F)cc2)c1
Efficacy [1]: 178%
EC50 [2]: 41 µM
IC50 [3]: 4.1 µM
Efficacy [4]: < 10%
IC50 [5]: 23.1 µM
IC50 [6]: 73.7 µM
Efficacy (HEK293): < 10%
IC50 [8]: 50.3 µM

Compound: Cc1ccc(C(C)C)c(OC(=O)c2ccc(-c3ccccc3)cc2)c1
Efficacy [1]: 204%
EC50 [2]: 3.3 µM
IC50 [3]: 5.5 µM
Efficacy [4]: < 10%
IC50 [5]: 21.2 µM
IC50 [6]: 18.6 µM
Efficacy (HEK293): 33.8%
EC50 [7]: 7.7 µM
IC50 [8]: 6.5 µM

Compound: Cc1ccc(C(C)C)c(NC(=O)Cc2cccc(I)c2)c1
Efficacy [1]: 154%
EC50 [2]: 20.5 µM
IC50 [3]: 43.2 µM
Efficacy [4]: < 10%
IC50 [5]: 11.6 µM
IC50 [6]: 14.1 µM
Efficacy (HEK293): 15%
EC50 [7]: 15.9 µM
IC50 [8]: 20.4 µM

Compound: COc1ccc(C(=O)Oc2cc(C)ccc2C(C)C)cc1
Efficacy [1]: 149%
EC50 [2]: 1 µM
IC50 [3]: 2.7 µM
Efficacy [4]: < 10%
IC50 [5]: 6.5 µM
IC50 [6]: 5 µM
Efficacy (HEK293): 23.1%
EC50 [7]: 4.9 µM
IC50 [8]: 9.7 µM

Compound: Cc1ccc(C(C)C)c(N)c1
Efficacy [1]: 57.4%
EC50 [2]: 64.2 µM
IC50 [3]: 212 µM
Efficacy [4]: 33.8%
EC50 [9]: 43.4 µM
IC50 [5]: 238 µM
IC50 [6]: 113 µM
Efficacy (HEK293): < 10%
IC50 [8]: > 100 µM

Compound: Cc1ccc(C(C)C)c(NC(=O)Nc2ccc(-c3ccccc3)cc2)c1
Efficacy [1]: 224%
EC50 [2]: 32.2 µM
IC50 [3]: 27.9 µM
Efficacy [4]: < 10%
IC50 [5]: 37.4 µM
IC50 [6]: 25.4 µM
Efficacy (HEK293): 16.9%
EC50 [7]: 5.9 µM
IC50 [8]: 12.8 µM

Compound: Cc1ccc(C(C)C)c(C(=O)NCCc2c[nH]c3ccc(OCc4ccccc4)cc23)c1
Efficacy [1]: 241%
EC50 [2]: 25.9 µM
IC50 [3]: 70.2 µM
Efficacy [4]: < 10%
IC50 [5]: 69.4 µM
IC50 [6]: 61.4 µM
Efficacy (HEK293): < 10%
IC50 [8]: 41.9 µM

Compound: Cc1ccc(C(C)C)c(C(=O)Oc2ccc(-c3ccccc3)cc2)c1
Efficacy [1]: 195%
EC50 [2]: 7.4 µM
IC50 [3]: 12.7 µM
Efficacy [4]: < 10%
IC50 [5]: > 100 µM
IC50 [6]: > 100 µM
Efficacy (HEK293): 64.3%
EC50 [7]: 14.5 µM
IC50 [8]: 2.9 µM

Compound: Cc1ccc(C(C)C)c(OC(=O)Cc2ccc(-c3ccccc3)cc2)c1
Efficacy [1]: 226%
EC50 [2]: 1.8 µM
IC50 [3]: 20.9 µM
Efficacy [4]: < 10%
IC50 [5]: > 100 µM
IC50 [6]: > 100 µM
Efficacy (HEK293): 52.7%
EC50 [7]: 3.8 µM
IC50 [8]: 1.5 µM
